Consider 17 compounds from ChEMBL document CHEMBL1781928, “Thiazolylmethyl ortho-substituted phenyl glucoside library as novel C-aryl glucoside SGLT2 inhibitors” (Eur J Med Chem, 2011).

This test addresses T1, Sodium/glucose cotransporter 2 (Homo sapiens, UniProt P31639).
T1 sequence (P31639 whole entry): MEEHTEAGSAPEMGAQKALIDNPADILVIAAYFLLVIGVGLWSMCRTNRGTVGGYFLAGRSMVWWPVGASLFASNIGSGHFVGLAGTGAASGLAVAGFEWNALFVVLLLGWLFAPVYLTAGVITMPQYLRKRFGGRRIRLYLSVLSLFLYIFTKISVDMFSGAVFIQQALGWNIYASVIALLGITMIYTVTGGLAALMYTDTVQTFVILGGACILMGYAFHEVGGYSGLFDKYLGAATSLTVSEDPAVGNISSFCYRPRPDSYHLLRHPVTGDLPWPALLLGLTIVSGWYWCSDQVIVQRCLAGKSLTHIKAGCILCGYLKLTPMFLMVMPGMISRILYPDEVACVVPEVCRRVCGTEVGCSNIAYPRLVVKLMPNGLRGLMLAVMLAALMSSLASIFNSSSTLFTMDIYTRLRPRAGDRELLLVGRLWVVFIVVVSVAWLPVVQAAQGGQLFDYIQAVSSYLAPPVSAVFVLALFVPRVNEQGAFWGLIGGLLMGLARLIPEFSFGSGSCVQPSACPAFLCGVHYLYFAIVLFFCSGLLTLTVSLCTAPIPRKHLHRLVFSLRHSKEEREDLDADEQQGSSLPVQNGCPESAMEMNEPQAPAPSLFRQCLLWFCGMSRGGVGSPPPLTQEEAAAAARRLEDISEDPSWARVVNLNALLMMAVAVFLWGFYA
Kind of test: Inhibition of human SGLT2 expressed in CHO cells assessed as [14C]-alpha-methyl-D-glucopyranoside uptake after 2 hrs by liquid scintillation counter. It counts as cell-based. Put shortly: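 hSGLT2 cDNA from adult kidney, stably transfected into CHO cells. They were pretreated 10 min at 37 °C in choline-chloride buffer (pH 7.4), then taken up 2 h at 37 °C in NaCl buffer with 1 mM unlabeled AMG plus ¹⁴C-AMG (8 uM) and inhibitor or DMSO. Two washes in buffer containing 10 mM AMG. IC₅₀ by nonlinear regression.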

SMILES strings stand for the structures.

One may read the IC50 as the concentration at which inhibition is half-maximal. With `OCc1cc(Cl)c(Cc2ncc(-c3ccco3)s2)cc1[C@@H]1O[C@H](CO)[C@@H](O)[C@H](O)[C@H]1O`, the IC50 amounted to 5.81 nM. The figure for `C=CCOCc1cc(Cl)c(Cc2ncc(-c3ccco3)s2)cc1[C@@H]1O[C@H](CO)[C@@H](O)[C@H](O)[C@H]1O` is 17.5 nM. With `C#CCOc1cc(Cl)c(Cc2ncc(-c3ccco3)s2)cc1[C@@H]1O[C@H](CO)[C@@H](O)[C@H](O)[C@H]1O` the figure was 2.23 nM. For the compound `CCOc1cc(Cl)c(Cc2ncc(-c3ccsc3)s2)cc1[C@@H]1O[C@H](CO)[C@@H](O)[C@H](O)[C@H]1O`, the IC50 is 1.18 nM. With `OCc1cc(Cl)c(Cc2ncc(-c3cccs3)s2)cc1[C@@H]1O[C@H](CO)[C@@H](O)[C@H](O)[C@H]1O` the figure was 5.88 nM; with `C=CCOCc1cc(Cl)c(Cc2ncc(-c3cccs3)s2)cc1[C@@H]1O[C@H](CO)[C@@H](O)[C@H](O)[C@H]1O`, 16.2 nM; with `CCCOc1cc(Cl)c(Cc2ncc(-c3ccco3)s2)cc1[C@@H]1O[C@H](CO)[C@@H](O)[C@H](O)[C@H]1O`, 21.6 nM. The figure for `OC[C@H]1O[C@@H](c2cc(Cc3ncc(-c4ccco4)s3)c(Cl)cc2Cl)[C@H](O)[C@@H](O)[C@@H]1O` is 2.24 nM; for `COc1cc(Cl)c(Cc2ncc(-c3cccs3)s2)cc1[C@@H]1O[C@H](CO)[C@@H](O)[C@H](O)[C@H]1O` it is 1.59 nM. The figure for `C=CCCOc1cc(Cl)c(Cc2ncc(-c3ccco3)s2)cc1[C@@H]1O[C@H](CO)[C@@H](O)[C@H](O)[C@H]1O` is 32.8 nM.

Consider `CN(C)CCOc1cc(Cl)c(Cc2ncc(-c3ccco3)s2)cc1[C@@H]1O[C@H](CO)[C@@H](O)[C@H](O)[C@H]1O`, for which the IC50 was determined as 713 nM.

With `C=CCOCc1cc(Cl)c(Cc2ncc(-c3ccsc3)s2)cc1[C@@H]1O[C@H](CO)[C@@H](O)[C@H](O)[C@H]1O`, the IC50 is 10 nM.

`OCc1cc(Cl)c(Cc2ncc(-c3ccoc3)s2)cc1[C@@H]1O[C@H](CO)[C@@H](O)[C@H](O)[C@H]1O`: the IC50 was found to be 20.5 nM. The figure for `OC[C@H]1O[C@@H](c2cc(Cc3ncc(-c4ccc(F)cc4)s3)c(Cl)cc2F)[C@H](O)[C@@H](O)[C@@H]1O` is 27.4 nM; for `COc1cc(Cl)c(Cc2ncc(-c3ccco3)s2)cc1[C@@H]1O[C@H](CO)[C@@H](O)[C@H](O)[C@H]1O` it is 2.15 nM. With `OCc1cc(Cl)c(Cc2ncc(-c3ccsc3)s2)cc1[C@@H]1O[C@H](CO)[C@@H](O)[C@H](O)[C@H]1O` the figure was 2.23 nM. The figure for `C=CCOCc1cc(Cl)c(Cc2ncc(-c3ccoc3)s2)cc1[C@@H]1O[C@H](CO)[C@@H](O)[C@H](O)[C@H]1O` is 38.7 nM.
